A selection: hits, their analogues and other compounds. The true share with any hit is near 10%.
PMI act hi M6P = increases human PMI activity with near-saturating mannose 6-phosphate; activation factor at 20 µM; P34949; actives 0.34% (n = 190,000); coupled PMI enzyme assay, resazurin fluorescence, 20 min; hits give high values; 1 = untreated enzyme, 0 = substrate-free blank;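 active means activation factor of 2 or more at 20 µM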
Target sequence (P34949 whole entry, looked up): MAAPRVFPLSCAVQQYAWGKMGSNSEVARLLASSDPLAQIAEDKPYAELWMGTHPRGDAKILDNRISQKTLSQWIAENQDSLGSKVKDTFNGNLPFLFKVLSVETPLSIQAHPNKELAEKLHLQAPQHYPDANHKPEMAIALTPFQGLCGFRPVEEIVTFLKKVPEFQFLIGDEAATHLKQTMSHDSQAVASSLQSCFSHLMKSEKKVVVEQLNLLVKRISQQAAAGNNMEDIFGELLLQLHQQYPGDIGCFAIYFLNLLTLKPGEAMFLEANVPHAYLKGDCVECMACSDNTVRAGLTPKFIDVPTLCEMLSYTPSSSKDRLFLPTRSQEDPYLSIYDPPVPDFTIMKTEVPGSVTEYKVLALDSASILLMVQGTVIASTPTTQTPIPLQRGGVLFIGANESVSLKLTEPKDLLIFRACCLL
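Technique: Diaphorase-driven resazurin-to-resorufin fluorescence, excitation 544, emission 590 nm | Assay system: Human PMI in coupled enzyme assay | Times: Enzyme reaction with compound 20 min at room temperature | Medium: HEPES-buffered pH 7.4 with magnesium and detergent | Reagent: Mannose-6-phosphate 1.0 mM (near-saturating) plus 0.22 mM NADP+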
L major viab = inhibitors of Leishmania major promastigote growth. Leishmania major promastigotes, resazurin fluorescence viability. inhibition, % at 10 µM. actives 9% (n = 200,000). AID 1063; in the data active means inhibition above about 50%;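 further: promastigotes grown with compound for 44 hours at 28 °C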
Diaph act CS = counter-screen for diaphorase-based assays: diaphorase activators and chemical reducers | Diaphorase/resazurin coupled assay, resorufin fluorescence, 16 min; hits give high values; 1 = vehicle wells, 0 = NADH-free wells | actives 0.005% (n = 190,000) | activation factor at 20 µM;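 active means diaphorase activity raised at least twofold by the compound at 20 µM; inactive means activation factor below 2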
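System – purified diaphorase enzyme from Clostridium kluyveri · Input – enzyme 0.07 U/mL final · Also added – final NADH 0.114 mM, resazurin 0.1 mM · Measured by – fluorescence of resorufin, 544 nm excitation, 590 nm emission · Timing – 16 min enzyme reaction, ambient temperature · Measure – resorufin increase flagging diaphorase activators or reducers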
WT yeast gro inh = growth inhibition of WT yeast, mitochondrial fusion screen | actives 2.1% (n = 190,000) | mitochondrial fusion phenotypic screen, WT strain | inhibition, % at 10 µM; in the data active means inhibition above about 58%; tested in S. cerevisiae
PMI act = increases human mannose-6-phosphate isomerase activity; P34949; activation factor at 20 µM; purified human PMI, coupled resazurin fluorescence, 20 min; hits give high values; 1 = vehicle control, 0 substrate-free wells; actives 0.005% (n = 190,000);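 active means activation factor of 2 or more at 20 µM, relative to plate controls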
Large screens that a line does not name were inactive.

CCOC(=O)N1CCC(N(CCN(C)C)C(=S)Nc2cccc(SC)c2)CC1	none
COc1cccc(/C=C/C(=O)c2ccc(C)c([N+](=O)[O-])c2)c1	L major viab 76.2
CC(C)(C)NC(=O)C12CC3CC(CC(Cl)(C3)C1)C2	none
CCCCC[n+]1ccn(-c2nc3ccccc3nc2[N-]S(=O)(=O)c2ccc(C)cc2)c1	L major viab 99.5
CCn1cc(C(=O)NC(C)C23CC4CC(CC(C4)C2)C3)cn1 (centres undefined)	none
c1ccc2c(c1)sc1nnnn12	WT yeast gro inh 66
Cc1[nH]n2c(=O)c3c(nc2c1-c1ccccc1)CCCC3	L major viab 99
COc1ccccc1NC(=O)Cn1nnc(-c2ccccc2NC(=O)c2cc3ccccc3oc2=O)n1	L major viab 100.5
O=C(Nc1nc(-c2ccccn2)cs1)c1ncc(Cl)c(Cl)c1Cl	L major viab 101
CC[n+]1c(/C=C2\Sc3ccccc3N2C)ccc2cccc(C)c21	L major viab 100
CN(C)CCCOC(=O)c1ccccc1	none
O=C(O)C1CC=CCC1C(=O)NCc1ccccc1 (centres undefined)	none
CCOC(=O)CC1C(=O)NCCN1C(=O)c1sc2ccccc2c1Cl (centres undefined)	none
Cc1cc(C)c2c3c(sc2n1)C1(CCSCC1)C(C#N)=C(N)O3	L major viab 100
COc1ccc(Cn2c(O)c(C=Nc3ccc(OC)cc3)c3ccccc3c2=O)cc1	none
COC(=O)/C(=N/Nc1ccccc1C)N1CCCc2ccccc21	PMI act hi M6P 2
CCn1c(SCC(=O)N2CCOCC2)nc2sc3c(c2c1=O)CCCC3	none
CC(C)(C)NCCOc1ccc(Br)cc1	L major viab 95
Cc1ccc(C(=O)c2coc3c2C(=O)C(=O)c2ccccc2-3)cc1	L major viab 100
CC(=O)N1CC[n+]2c(-c3ccc(Cl)cc3Cl)csc21	none
COC(=O)CSc1nccc(C)n1	none
CC(C)n1c(NCc2cc(Cl)ccc2O)nc2ccccc21	L major viab 66
CC1CCCCC1NC(=O)COc1ccc(-n2cnnn2)cc1 (centres undefined)	none
COc1ccc(CCN2C(=O)CC(Cc3ccc(Br)cc3)C2=O)cc1OC (centres undefined)	L major viab 55.9
CC(=O)C1C(c2ccc(F)cc2)C2C(C)=NN=C2CC1(C)O (centres undefined)	none
CCOC(=O)N1CCC(N2CCN(c3cc(C)ccc3C)CC2)CC1	L major viab 95
O=[N+]([O-])c1nn(-c2ccc3c(c2)OCCO3)n(O)c1=NCCCO	L major viab 72
CCCCSc1nc(C)[nH]c1[N+](=O)[O-]	PMI act hi M6P 2
CN(C)c1ccc2nc3ccc(=[N+](C)C)cc-3sc2c1	L major viab 100
Cc1ccc(N=c2c([N+](=O)[O-])nn(-c3ccc(Cl)cc3)n2O)cc1C	none
O=C(Nc1ccccc1)Nc1cc(OCC(F)(F)F)cc(OCC(F)(F)F)c1	L major viab 100, WT yeast gro inh 86
COCC(C)NC(=O)CSc1nc2ccccc2n1CCc1ccccc1 (centres undefined)	none
C=CCN1C(=O)/C(=C\c2cc(Br)c(OCc3ccccn3)c(OC)c2)SC1=S	none
CCOc1ccc(NC(=S)N2CCCN(Cc3cccc(Cl)c3)C2)cc1	L major viab 82.2
CCC(=O)c1ccccc1OCCN1CCN(CC)CC1	none
CCN1C(=O)/C(=C/c2ccc(OC)c(OC)c2)N=C1SCC(=O)NCc1ccco1	none
CCc1cccc(C)c1NC(=O)c1ccc(CN2CCc3ccccc3C2)cc1	L major viab 66
CC1CC(C)CN(CC(C)(C)NS(=O)(=O)c2ccccc2)C1 (centres undefined)	L major viab 88.9
COc1ccccc1OCC(=O)/C=C1/N(C)c2ccccc2C1(C)C	L major viab 57
CCOC(=O)CC(=O)CSc1ccc2nnc(-c3ccc(F)cc3)n2n1	none
CN(C)S(=O)(=O)c1ccc(NC(=O)Cc2ccc(S(=O)(=O)N3CCOCC3)s2)cc1	none
O=C(NCc1ccccc1)c1ccc(-c2ccccc2C(F)(F)F)o1	WT yeast gro inh 58

Assay outcomes (PubChem)
